# Reference: ChEMBL document CHEMBL1671716, “Antimicrobial susceptibility patterns for recent clinical isolates of anaerobic bacteria in South Korea” (2010)
# Legend:
# Phocaeicola vulgatus = assay: Antimicrobial activity against Bacteroides vulgatus assessed as percent susceptible isolates after 48 hrs by agar dilution method; type: functional
# Bacteroides caccae [1] = assay: Antimicrobial activity against Bacteroides caccae after 48 hrs by agar dilution method; type: functional
# Outline: (§1)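 MICs on clinical anaerobe isolates by the CLSI agar dilution method. Inoculum of 10^5 CFU applied with a Steers replicator. Plates incubated 48 h at 37°C in an anaerobic chamber.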
# Actinomyces israelii [2] = assay: Antimicrobial activity against Actinomyces israelii assessed as percent resistant isolates after 48 hrs by agar dilution method; type: functional
# Outline: (§2)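 CLSI agar dilution on recent Korean clinical anaerobe isolates. Inoculum 10^5 CFU per spot by replicator. Plates incubated in an anaerobic chamber at 37°C for 48 h. For piperacillin plus tazobactam, tazobactam was held constant at 4 μg/ml. Resistance and susceptibility rates derived from MICs.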
# Prevotella buccae [3] = assay: Antimicrobial activity against Prevotella buccae assessed as percent susceptible isolates after 48 hrs by agar dilution method; type: functional, Segatella buccae
# Outline: (§3)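 CLSI agar dilution (M11-A7); inoculum 10^5 CFU applied by replicator; plates incubated anaerobically 48 h at 37°C. For piperacillin-tazobactam, tazobactam held constant at 4 μg/ml.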
# [4] = tested on: Bifidobacterium adolescentis; assay: Antimicrobial activity against Bifidobacterium adolescentis assessed as percent susceptible isolates after 48 hrs by agar dilution method; type: functional
# Schaalia odontolytica = assay: Antimicrobial activity against Actinomyces odontolyticus assessed as percent resistant isolates after 48 hrs by agar dilution method; type: functional; outline: as §2
# Eggerthella lenta [5] = assay: Antimicrobial activity against Eubacterium lentum after 48 hrs by agar dilution method; type: functional; outline: as §3
# Actinomyces israelii [6] = assay: Antimicrobial activity against Actinomyces israelii assessed as percent susceptible isolates after 48 hrs by agar dilution method; type: functional
# Fusobacterium nucleatum = assay: Antimicrobial activity against Fusobacterium nucleatum after 48 hrs by agar dilution method; type: functional; outline: as §3
# Prevotella bivia [7] = assay: Antimicrobial activity against Prevotella bivia assessed as percent susceptible isolates after 48 hrs by agar dilution method; type: functional; outline: as §3
# [8] = tested on: Peptostreptococcus anaerobius; assay: Antimicrobial activity against Peptostreptococcus anaerobius assessed as percent susceptible isolates after 48 hrs by agar dilution method; type: functional; outline: as §2
# Actinomyces naeslundii = assay: Antimicrobial activity against Actinomyces naeslundii assessed as percent susceptible isolates after 48 hrs by agar dilution method; type: functional
# Prevotella bivia [9] = assay: Antimicrobial activity against Prevotella bivia assessed as percent resistant isolates after 48 hrs by agar dilution method; type: functional; outline: as §2
# Anaerococcus prevotii [10] = assay: Antimicrobial activity against Anaerococcus prevotii assessed as percent resistant isolates after 48 hrs by agar dilution method; type: functional; outline: as §2
# Hoylesella oralis [11] = assay: Antimicrobial activity against Prevotella oralis assessed as percent susceptible isolates after 48 hrs by agar dilution method; type: functional
# Outline: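 CLSI agar dilution MIC testing of clinical isolates. 10^5 CFU spotted by replicator, plates incubated 48 h at 37°C in an anaerobic chamber. Susceptibility rates derived from the MICs.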
# Parvimonas micra [12] = assay: Antimicrobial activity against Peptostreptococcus micros assessed as percent susceptible isolates after 48 hrs by agar dilution method; type: functional; outline: as §2
# Eggerthella lenta [13] = assay: Antimicrobial activity against Eubacterium lentum assessed as percent susceptible isolates after 48 hrs by agar dilution method; type: functional; outline: as §3
# [14] = tested on: Bacteroides thetaiotaomicron; assay: Antimicrobial activity against Bacteroides thetaiotaomicron assessed as percent resistant isolates after 48 hrs by agar dilution method; type: functional; outline: as §2
# Bifidobacterium sp. [15] = assay: Antimicrobial activity against Bifidobacterium sp. assessed as percent resistant isolates after 48 hrs by agar dilution method; type: functional; outline: as §2
# Clostridioides difficile [16] = assay: Antimicrobial activity against Clostridium difficile assessed as percent resistant isolates after 48 hrs by agar dilution method; type: functional
# Actinomyces israelii [17] = assay: Antimicrobial activity against Actinomyces israelii after 48 hrs by agar dilution method; type: functional; outline: as §1
# Bacteroides ovatus [18] = assay: Antimicrobial activity against Bacteroides ovatus assessed as percent resistant isolates after 48 hrs by agar dilution method; type: functional; outline: as §2
# Clostridium perfringens [19] = assay: Antimicrobial activity against Clostridium perfringens assessed as percent susceptible isolates after 48 hrs by agar dilution method; type: functional
# Finegoldia magna = assay: Antimicrobial activity against Finegoldia magna after 48 hrs by agar dilution method; type: functional; outline: as §3
# Bifidobacterium sp. [20] = assay: Antimicrobial activity against Bifidobacterium sp. assessed as percent susceptible isolates after 48 hrs by agar dilution method; type: functional; outline: as §3
# Prevotella buccae [21] = assay: Antimicrobial activity against Prevotella buccae after 48 hrs by agar dilution method; type: functional; conditions: Segatella buccae; outline: as §3
# Clostridium perfringens [22] = assay: Antimicrobial activity against Clostridium perfringens after 48 hrs by agar dilution method; type: functional
# [23] = tested on: Peptoniphilus asaccharolyticus; assay: Antimicrobial activity against Peptoniphilus asaccharolyticus after 48 hrs by agar dilution method; type: functional; outline: as §3
# Eubacterium sp. [24] = assay: Antimicrobial activity against Eubacterium sp. assessed as percent resistant isolates after 48 hrs by agar dilution method; type: functional; outline: as §2
# Bacteroides fragilis = assay: Antimicrobial activity against Bacteroides fragilis assessed as percent resistant isolates after 48 hrs by agar dilution method; type: functional; outline: as §2
# Parvimonas micra [25] = assay: Antimicrobial activity against Peptostreptococcus micros after 48 hrs by agar dilution method; type: functional; outline: as §3
# [26] = tested on: Peptostreptococcus anaerobius; assay: Antimicrobial activity against Peptostreptococcus anaerobius after 48 hrs by agar dilution method; type: functional; outline: as §3
# Prevotella intermedia [27] = assay: Antimicrobial activity against Prevotella intermedia after 48 hrs by agar dilution method; type: functional; outline: as §3
# Schaalia meyeri [28] = assay: Antimicrobial activity against Actinomyces meyeri assessed as percent susceptible isolates after 48 hrs by agar dilution method; type: functional
# Clostridioides difficile [29] = assay: Antimicrobial activity against Clostridium difficile after 48 hrs by agar dilution method; type: functional
# Eubacterium sp. [30] = assay: Antimicrobial activity against Eubacterium sp. after 48 hrs by agar dilution method; type: functional; outline: as §3
# Fusobacterium varium = assay: Antimicrobial activity against Fusobacterium varium after 48 hrs by agar dilution method; type: functional; outline: as §3
# Prevotella intermedia [31] = assay: Antimicrobial activity against Prevotella intermedia assessed as percent susceptible isolates after 48 hrs by agar dilution method; type: functional; outline: as §3
# [32] = tested on: Bacteroides thetaiotaomicron; assay: Antimicrobial activity against Bacteroides thetaiotaomicron assessed as percent susceptible isolates after 48 hrs by agar dilution method; type: functional
# Schaalia meyeri [33] = assay: Antimicrobial activity against Actinomyces meyeri assessed as percent resistant isolates after 48 hrs by agar dilution method; type: functional; outline: as §2
# Hoylesella oralis [34] = assay: Antimicrobial activity against Prevotella oralis assessed as percent resistant isolates after 48 hrs by agar dilution method; type: functional; outline: as §2
# Bifidobacterium sp. [35] = assay: Antimicrobial activity against Bifidobacterium sp. after 48 hrs by agar dilution method; type: functional; outline: as §1
# [36] = tested on: Parabacteroides distasonis; assay: Antimicrobial activity against Bacteroides distasonis after 48 hrs by agar dilution method; type: functional; outline: as §1
# Anaerococcus prevotii [37] = assay: Antimicrobial activity against Anaerococcus prevotii after 48 hrs by agar dilution method; type: functional; outline: as §1
# [38] = tested on: Bifidobacterium adolescentis; assay: Antimicrobial activity against Bifidobacterium adolescentis assessed as percent resistant isolates after 48 hrs by agar dilution method; type: functional; outline: as §2
# Bacteroides caccae [39] = assay: Antimicrobial activity against Bacteroides caccae assessed as percent susceptible isolates after 48 hrs by agar dilution method; type: functional
# Bacteroides ovatus [40] = assay: Antimicrobial activity against Bacteroides ovatus after 48 hrs by agar dilution method; type: functional; outline: as §1
compound,measurement,setting,value
C[C@@H](O)[C@H]1C(=O)N2C(C(=O)O)=C(S[C@@H]3CN[C@H](C(=O)N(C)C)C3)[C@H](C)[C@H]12 [MEROPENEM],Activity,Phocaeicola vulgatus,98%
same,MIC50,Bacteroides caccae [1],0.25 µg/mL
same,MIC90,Bacteroides caccae [1],2 µg/mL
same,Activity,Actinomyces israelii [2],8%
same,Activity,Prevotella buccae [3],100%
same,Activity,[4],92%
same,Activity,Schaalia odontolytica,8%
same,MIC50,Eggerthella lenta [5],0.125 µg/mL
same,MIC90,Eggerthella lenta [5],2 µg/mL
same,Activity,Actinomyces israelii [6],92%
same,MIC,Fusobacterium nucleatum,0.008 µg/mL
same,Activity,Prevotella bivia [7],100%
same,Activity,[8],100%
same,Activity,Actinomyces naeslundii,92%
same,Activity,Prevotella bivia [9],0%
same,Activity,Anaerococcus prevotii [10],0%
same,Activity,Hoylesella oralis [11],100%
same,Activity,Parvimonas micra [12],0%
same,Activity,Eggerthella lenta [13],92%
same,Activity,[14],0%
same,Activity,Bifidobacterium sp. [15],8%
same,Activity,Clostridioides difficile [16],0%
same,MIC50,Actinomyces israelii [17],0.125 µg/mL
same,MIC90,Actinomyces israelii [17],2 µg/mL
same,Activity,Bacteroides ovatus [18],0%
same,Activity,Clostridium perfringens [19],100%
same,MIC50,Finegoldia magna,0.06 µg/mL
same,MIC90,Finegoldia magna,0.125 µg/mL
same,Activity,Bifidobacterium sp. [20],92%
same,MIC50,Prevotella buccae [21],0.125 µg/mL
same,MIC90,Prevotella buccae [21],0.5 µg/mL
same,MIC50,Clostridium perfringens [22],0.015 µg/mL
same,MIC90,Clostridium perfringens [22],0.015 µg/mL
same,MIC50,[23],≤ 0.008 µg/mL
same,MIC90,[23],0.03 µg/mL
same,Activity,Eubacterium sp. [24],8%
same,Activity,Bacteroides fragilis,3%
same,MIC,Parvimonas micra [25],0.01 µg/mL
same,MIC50,Parvimonas micra [25],0.25 µg/mL
same,MIC90,Parvimonas micra [25],4 µg/mL
same,MIC,[26],0.01 µg/mL
same,MIC50,[26],0.25 µg/mL
same,MIC90,[26],4 µg/mL
same,MIC50,Prevotella intermedia [27],0.06 µg/mL
same,MIC90,Prevotella intermedia [27],0.06 µg/mL
same,Activity,Schaalia meyeri [28],92%
same,MIC50,Clostridioides difficile [29],2 µg/mL
same,MIC90,Clostridioides difficile [29],2 µg/mL
same,MIC50,Eubacterium sp. [30],0.125 µg/mL
same,MIC90,Eubacterium sp. [30],2 µg/mL
same,MIC,Fusobacterium varium,0.008 µg/mL
same,Activity,Prevotella intermedia [31],100%
same,Activity,[32],98%
same,Activity,Schaalia meyeri [33],8%
same,Activity,Hoylesella oralis [34],0%
same,MIC50,Bifidobacterium sp. [35],0.125 µg/mL
same,MIC90,Bifidobacterium sp. [35],2 µg/mL
same,MIC50,[36],0.25 µg/mL
same,MIC90,[36],2 µg/mL
same,MIC50,Anaerococcus prevotii [37],0.06 µg/mL
same,MIC90,Anaerococcus prevotii [37],0.125 µg/mL
same,Activity,[38],0%
same,Activity,Bacteroides caccae [39],98%
same,MIC50,Bacteroides ovatus [40],0.25 µg/mL
same,MIC90,Bacteroides ovatus [40],2 µg/mL
